From ChEMBL document CHEMBL1138262, “Discovery of small molecule CXCR4 antagonists” (J Med Chem, 2007)
pEC50, pIC50: −log10 of the molar value. Where a SMILES comes first, the peptide text is derived from it. Bridges are numbered along the chain shown (N, C = ends). [ ]: non-standard residue; d: D form. 2Nal = N[C@@H](Cc1ccc2ccccc2c1)C(=O)O; Cit = NC(=O)NCCC[C@H](N)C(=O)O

Assays:
[1] = biological target: T1, C-X-C chemokine receptor type 4 (Homo sapiens, UniProt P61073); assay: Displacement of biotinylated TN14003 from CXCR4 in MDA-MB-231 cells; format: cell-based
How it was run: (§1)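 MDA-MB-231 cells (2 × 10^4) seeded 2 days before. Exposed to compound at 1, 10, 100 or 1000 nM for 10 min at room temperature, then fixed in ice-cold 4% paraformaldehyde. After rehydration in PBS and avidin/biotin blocking, incubated 45 min at room temperature with 0.05 µg/mL biotinylated TN14003, then streptavidin-rhodamine 30 min. Residual binding assessed by fluorescence microscopy.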

MDA-MB-231 [2] = assay: Cytotoxicity against MDA-MB-231 cells; format: functional; conditions: Homo sapiens
[3] = Selectivity index, ratio of IC50 for CXCR4 to CC50 for MDA-MB-231 cells; format: functional, Homo sapiens
[4] = biological target: T1, C-X-C chemokine receptor type 4; assay: Inhibition of CXCR4 in MDA-MB-231 cells; format: cell-based; how it was run: as §1
MDA-MB-231 [5] = assay: Inhibition of SDF1-mediated invasion of human MDA-MB-231 cells; format: functional, cell-based
How it was run: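 Matrigel invasion chamber; MDA-MB-231 cells mixed with compound before seeding in top chamber, 200 ng/mL SDF-1α in bottom chamber as chemoattractant. Incubated 22 h in humidified incubator. Non-invading cells swabbed off the top. Invaded cells on the underside fixed in methanol, stained with H&E and counted to give invasion rate.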

[6] = biological target: T1, C-X-C chemokine receptor type 4; assay: Antagonist activity at CXCR4 in human U87 cells assessed as inhibition of SDF1-induced modulation of cAMP production by TR-FRET assay; format: functional, cell-based; conditions: U-87MG ATCC
How it was run: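 U87 glioma cells overexpressing CD4 and CXCR4 (U87CD4CXCR4), seeded 2500 cells/well in 2% FBS 48 h before test. Cells pretreated with compound at various concentrations for 15 min at room temperature, then challenged with 150 ng/mL SDF-1. SDF-1-driven cAMP reduction measured by TR-FRET LANCE cAMP kit as Gi function readout.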

T1 sequence (P61073 whole entry): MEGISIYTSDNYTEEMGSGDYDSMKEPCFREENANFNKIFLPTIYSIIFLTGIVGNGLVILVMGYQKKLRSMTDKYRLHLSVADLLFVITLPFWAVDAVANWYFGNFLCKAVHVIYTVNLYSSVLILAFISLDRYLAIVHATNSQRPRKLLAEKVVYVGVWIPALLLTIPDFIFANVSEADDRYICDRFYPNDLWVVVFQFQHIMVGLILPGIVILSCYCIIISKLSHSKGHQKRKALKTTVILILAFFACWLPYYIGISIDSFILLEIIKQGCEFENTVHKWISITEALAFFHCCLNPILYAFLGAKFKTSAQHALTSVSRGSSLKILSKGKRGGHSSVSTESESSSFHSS

| SMILES | EC [1] | further results |
| --- | --- | --- |
| N#Cc1ccc(NCc2ccc(CNc3ccc(C#N)cc3)cc2)cc1 | 1000 nM |  |
| N=C(N)NCc1ccc(CNC(=N)N)cc1 | > 1000 nM |  |
| CN(Cc1ccc(CN(C)c2ccccc2)cc1)c1ccccc1 | 100 nM |  |
| CCc1ccc(NCc2ccc(CNc3ccc(CC)cc3)cc2)cc1 | 20 nM |  |
| C[N+](C)(C)Cc1ccc(C[N+](C)(C)C)cc1 | > 1000 nM |  |
| O=[N+]([O-])c1ccc(NCc2ccc(CNc3ccc([N+](=O)[O-])cc3)cc2)cc1 | 1000 nM |  |
| N=C(N)c1ccc(CN)cc1 | > 1000 nM |  |
| C(=N\NC1=NCCN1)/c1ccc(/C=N/NC2=NCCN2)cc1 | > 1000 nM |  |
| NCc1ccc(CN)cc1 | > 1000 nM |  |
| N=C(N)c1ccc(C(=N)N)cc1 | > 1000 nM |  |
| Cc1cc(CN)c(C)cc1CN | > 1000 nM |  |
| CN(C)CCNCc1ccc(CNCCN(C)C)cc1 | > 1000 nM |  |
| N=C(N)Nc1ccc(NC(=N)N)cc1 | > 1000 nM |  |
| N=C(N)NCCC[C@H](NC(=O)[C@@H]1CSSC[C@H](NC(=O)[C@H](Cc2ccc3ccccc3c2)NC(=O)[C@H](CCCNC(=N)N)NC(=O)[C@@H](N)CCCNC(=N)N)C(=O)N[C@@H](Cc2ccc(O)cc2)C(=O)N[C@@H](CCCNC(N)=O)C(=O)N[C@@H](CCCCN)C(=O)N[C@H](CCCCN)C(=O)N2CCC[C@H]2C(=O)N[C@@H](Cc2ccc(O)cc2)C(=O)N[C@@H](CCCNC(=N)N)C(=O)N[C@@H](CCCNC(N)=O)C(=O)N1)C(N)=O (H-RR[2Nal]CY[Cit]K[dK]PYR[Cit]CR-NH2; disulfide 4-13) |  | CC50 (MDA-MB-231 [2]): 410000 nM; Ratio [3]: 680000; pIC50 [4]: 9.22 |
| c1ccc(CNc2ccccc2)cc1 | > 1000 nM |  |
| NC(=O)c1ccc(C(N)=O)cc1 | > 1000 nM |  |
| COc1ccc(NCc2ccc(CNc3ccc(OC)cc3)cc2)cc1 | 25 nM |  |
| Oc1cc(CN2CCOCC2)c(O)cc1CN1CCOCC1 | > 1000 nM |  |
| c1ccc(NCc2ccc(CNc3ccccn3)cc2)nc1 |  | pEC50 (MDA-MB-231 [5]): 8.28; pEC50 [1]: 9.00; pEC50 ([1]; read-out: EC50): 9.52; Activity [6]: Dose-dependent effect |
| CN(C)Cc1ccc(CN(C)C)cc1 | > 1000 nM |  |
| FC(F)(F)c1cccc(NCc2ccc(CNc3cccc(C(F)(F)F)c3)cc2)c1 | 1000 nM |  |
| O=[N+]([O-])c1cccc(NCc2ccc(CNc3cccc([N+](=O)[O-])c3)cc2)c1 | 1 nM |  |
| Cc1ccc(NCc2ccc(CNc3ccc(C)cc3)cc2)cc1 | 10 nM |  |
| COc1cccc(NC(=O)c2ccc(C(=O)Nc3cccc(OC)c3)cc2)c1 | 1000 nM |  |
| N=C(N)N/N=C/c1ccc(/C=N/NC(=N)N)cc1 | 100 nM |  |
| Cc1c(C)c(CN)c(C)c(C)c1CN | > 1000 nM |  |
| c1cc(CNC2=NCCN2)ccc1CNC1=NCCN1 | > 1000 nM |  |

Second part, led by results:

| EC [1] | SMILES | further results |
| --- | --- | --- |
| > 1000 nM | c1ccc(NCc2cc(CNc3ccccc3)cc(CNc3ccccc3)c2)cc1 |  |
| 1 nM | Fc1ccccc1NCc1ccc(CNc2ccccc2F)cc1 |  |
| 1 nM | COc1cccc(NCc2ccc(CNc3cccc(OC)c3)cc2)c1 |  |
| 100 nM | c1ccc(NCc2ccccc2CNc2ccccc2)cc1 |  |
| 80 nM | c1ccc(CNCc2ccc(CNCc3ccccc3)cc2)cc1 |  |
| 50 nM | CC(Nc1ccccc1)c1ccc(C(C)Nc2ccccc2)cc1 (stereo not given) |  |
| 10 nM | COc1ccccc1NCc1ccc(CNc2ccccc2OC)cc1 |  |
| 10 nM | c1ccc(NCc2ccc(CNc3ccccc3)cc2)cc1 |  |
| 200 nM | Cc1cc(CNc2ccccc2)c(C)cc1CNc1ccccc1 |  |
| > 1000 nM | c1ccc(-c2nc(-c3ccc(-c4nc(-c5ccccc5)c(-c5ccccc5)[nH]4)cc3)[nH]c2-c2ccccc2)cc1 |  |
| > 1000 nM | c1ccc(NC[C@H]2CC[C@H](CNc3ccccc3)CC2)cc1 |  |
| 100 nM | Fc1cccc(NCc2ccc(CNc3cccc(F)c3)cc2)c1 |  |
| > 1000 nM | c1ccc(NCCNCc2ccc(CNCCNc3ccccc3)cc2)cc1 |  |
| 10 nM | c1ccc(NCc2cccc(CNc3ccccc3)c2)cc1 |  |
| 100 nM | c1ccc(NCc2ccc(CNc3ccccc3)c3ccccc23)cc1 |  |
| 1000 nM | Fc1ccc(NCc2ccc(CNc3ccc(F)cc3)cc2)cc1 |  |
| 10 nM | Cc1c(C)c(CNc2ccccc2)c(C)c(C)c1CNc1ccccc1 |  |
| 100 nM | c1ccc(NCc2c3ccccc3c(CNc3ccccc3)c3ccccc23)cc1 |  |
